Key:
Heme oxygenase 2 = target: T1, Heme oxygenase 2 (Homo sapiens, UniProt P30519); experiment: (§1) Covalent binding affinity to HMOX2 at Cys282 residue in human NCI-H358 cells assessed as reduction of log2 H/L ratio for tryptic peptide […] incubated for 4 hrs followed by cell lysis and subsequently labelled with light thiol probe N-((S)-18-iodo-11-isopropyl-10,13,17-trioxo-3,6-dioxa-9,12,16-triazaoctadecyl)-6-((4R,5S)-5-methyl-2-oxoimidazolidin-4-yl)hexanamide and heavy thiol probe 4 for 1 hr under dark conditions followed by tryptic digestion for overnight and measured by discovery ABPP based nano LC-MS/MS analysis
T1 sequence (P30519 whole entry): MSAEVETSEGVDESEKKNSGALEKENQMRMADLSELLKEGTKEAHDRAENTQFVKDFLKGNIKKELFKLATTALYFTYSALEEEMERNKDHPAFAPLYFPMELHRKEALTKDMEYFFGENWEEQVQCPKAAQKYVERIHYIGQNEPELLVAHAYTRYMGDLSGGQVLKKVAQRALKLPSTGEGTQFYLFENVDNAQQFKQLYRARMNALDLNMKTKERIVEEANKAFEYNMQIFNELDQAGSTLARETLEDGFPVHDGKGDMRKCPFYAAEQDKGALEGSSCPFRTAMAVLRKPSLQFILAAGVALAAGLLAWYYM
Summary of the method: (§2)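 H358 cells were treated 4 h with DMSO, 0.08, 0.4, 2 or 10 μM, each paired with DMSO control cells, in biological duplicate. After lysis and denaturation, treated lysate took heavy thiol probe and control lysate took light probe. Lysates were combined equally, and probe-labelled tryptic peptides were streptavidin-enriched. Peptides were run twice by 180 min data-dependent nano LC-MS/MS. Hits needed log2 H/L below −0.776 (3σ) plus a dose-dependent decrease.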

Quinone oxidoreductase = target: T2, Quinone oxidoreductase (Homo sapiens, UniProt Q08257); experiment: as §1, with “CRYZ” for “HMOX2”, “Cys45” for “Cys282”; summary of the method: as §2
T2 sequence (Q08257 whole entry): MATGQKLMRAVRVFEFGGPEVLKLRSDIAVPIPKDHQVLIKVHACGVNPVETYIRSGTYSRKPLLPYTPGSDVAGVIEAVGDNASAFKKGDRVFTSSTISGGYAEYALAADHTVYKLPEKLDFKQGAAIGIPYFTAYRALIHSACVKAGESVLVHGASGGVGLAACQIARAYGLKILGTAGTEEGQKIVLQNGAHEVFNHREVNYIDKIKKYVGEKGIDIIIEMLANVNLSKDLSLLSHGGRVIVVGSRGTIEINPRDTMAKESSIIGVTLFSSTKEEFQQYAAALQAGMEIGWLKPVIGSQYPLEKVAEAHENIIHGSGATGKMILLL

MIA PaCa-2 = experiment: Antiproliferative activity against human MIA PaCa-2 cells harboring KRAS G12C mutant assessed as reduction in cell viability; format: functional, cell-based
Homo sapiens = organism: Homo sapiens; experiment: Covalent inhibition of GDP bound His-tagged KRAS G12C/C51L/C80L/C118S mutant (1 to 169 residues) (unknown origin) expressed in Escherichia coli assessed as enzyme-compound adduct formation at Cys12 residue by measuring ratio of Kinact/Ki measured up to 20 mins by mass spectrometry analysis; details: time min <=20
Summary of the method: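 KRAS G12C was held fixed at 2 μM and incubated with varying compound concentrations. Fraction of covalent Cys12 adduct over time was measured by intact-protein LC-MS, and kinact/KI was calculated from these kinetic data.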

[1] = target: T3, Heme oxygenase 2 (Homo sapiens) (UniProt P30519); experiment: (§3) Covalent binding affinity to HMOX2 at Cys282 residue in human NCI-H358 cells assessed as log2 H/L ratio at 10 uM pretreated for 3 hrs followed by N-(((6S,7R)-7-(4-chloro-3-fluorophenyl)-1,4-oxazepan-6-yl)methyl)-2-hydroxyacetamide treatment for 3 hrs by competitive TMT click chemistry pull-down experiment based LC-MS/MS analysis; format: cell-based; details: time 6.0 hrs
T3 sequence (whole entry): T1 sequence (P30519 whole entry)
Summary of the method: (§4)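 H358 cells were pretreated with DMSO (n = 3) or 10 μM compound for 3 h, then 2 μM alkyne probe was added for another 3 h. Cells were lysed, clicked onto azide-agarose resin, digested, TMT-labelled and pooled. The pool was fractionated by high-pH HPLC and each fraction run twice by 60 min low-pH nano LC-MS/MS. Readout was log2 compound/DMSO normalized reporter intensity, with a least-squares means test and FDR adjustment.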

[2] = target: T4, Synaptic vesicle membrane protein VAT-1 homolog (Homo sapiens) (UniProt Q99536); experiment: as §3, with “VAT1” for “HMOX2”, “Cys86” for “Cys282”; format: cell-based; details: time 6.0 hrs; summary of the method: as §4
T4 sequence (whole entry): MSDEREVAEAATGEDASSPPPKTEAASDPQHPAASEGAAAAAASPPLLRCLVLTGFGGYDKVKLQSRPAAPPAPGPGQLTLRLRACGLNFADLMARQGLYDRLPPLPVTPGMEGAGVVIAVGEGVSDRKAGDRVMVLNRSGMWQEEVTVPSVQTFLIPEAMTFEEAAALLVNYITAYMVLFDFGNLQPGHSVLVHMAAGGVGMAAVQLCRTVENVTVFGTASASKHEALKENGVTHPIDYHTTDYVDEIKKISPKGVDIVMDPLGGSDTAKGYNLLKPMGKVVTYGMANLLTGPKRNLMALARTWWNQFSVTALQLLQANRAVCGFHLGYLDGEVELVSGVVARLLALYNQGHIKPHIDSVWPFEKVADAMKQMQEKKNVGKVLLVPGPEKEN

GTPase KRas = GTPase KRas (Homo sapiens, UniProt P01116, G12C); experiment: as §1, with “KRAS G12C mutant” for “HMOX2”, “Cys12” for “Cys282”; summary of the method: as §2
[3] = system: GTPase KRas (Homo sapiens), P01116 [G12C]; experiment: as above; summary of the method: as §2
[4] = target: T5, Quinone oxidoreductase (Homo sapiens) (UniProt Q08257); experiment: as §3, with “CRYZ” for “HMOX2”, “Cys45” for “Cys282”; format: cell-based; details: time 6.0 hrs; summary of the method: as §4
T5 sequence (whole entry): T2 sequence (Q08257 whole entry)

NCI-H2030 = experiment: Antiproliferative activity against human NCI-H2030 cells harboring KRAS G12C mutant assessed as reduction in cell viability; format: functional, cell-based
Reticulon-4 = target: T6, Reticulon-4 (Homo sapiens, UniProt Q9NQC3); experiment: as §1, with “RTN4” for “HMOX2”, “Cys1101” for “Cys282”; summary of the method: as §2
T6 sequence (Q9NQC3 whole entry): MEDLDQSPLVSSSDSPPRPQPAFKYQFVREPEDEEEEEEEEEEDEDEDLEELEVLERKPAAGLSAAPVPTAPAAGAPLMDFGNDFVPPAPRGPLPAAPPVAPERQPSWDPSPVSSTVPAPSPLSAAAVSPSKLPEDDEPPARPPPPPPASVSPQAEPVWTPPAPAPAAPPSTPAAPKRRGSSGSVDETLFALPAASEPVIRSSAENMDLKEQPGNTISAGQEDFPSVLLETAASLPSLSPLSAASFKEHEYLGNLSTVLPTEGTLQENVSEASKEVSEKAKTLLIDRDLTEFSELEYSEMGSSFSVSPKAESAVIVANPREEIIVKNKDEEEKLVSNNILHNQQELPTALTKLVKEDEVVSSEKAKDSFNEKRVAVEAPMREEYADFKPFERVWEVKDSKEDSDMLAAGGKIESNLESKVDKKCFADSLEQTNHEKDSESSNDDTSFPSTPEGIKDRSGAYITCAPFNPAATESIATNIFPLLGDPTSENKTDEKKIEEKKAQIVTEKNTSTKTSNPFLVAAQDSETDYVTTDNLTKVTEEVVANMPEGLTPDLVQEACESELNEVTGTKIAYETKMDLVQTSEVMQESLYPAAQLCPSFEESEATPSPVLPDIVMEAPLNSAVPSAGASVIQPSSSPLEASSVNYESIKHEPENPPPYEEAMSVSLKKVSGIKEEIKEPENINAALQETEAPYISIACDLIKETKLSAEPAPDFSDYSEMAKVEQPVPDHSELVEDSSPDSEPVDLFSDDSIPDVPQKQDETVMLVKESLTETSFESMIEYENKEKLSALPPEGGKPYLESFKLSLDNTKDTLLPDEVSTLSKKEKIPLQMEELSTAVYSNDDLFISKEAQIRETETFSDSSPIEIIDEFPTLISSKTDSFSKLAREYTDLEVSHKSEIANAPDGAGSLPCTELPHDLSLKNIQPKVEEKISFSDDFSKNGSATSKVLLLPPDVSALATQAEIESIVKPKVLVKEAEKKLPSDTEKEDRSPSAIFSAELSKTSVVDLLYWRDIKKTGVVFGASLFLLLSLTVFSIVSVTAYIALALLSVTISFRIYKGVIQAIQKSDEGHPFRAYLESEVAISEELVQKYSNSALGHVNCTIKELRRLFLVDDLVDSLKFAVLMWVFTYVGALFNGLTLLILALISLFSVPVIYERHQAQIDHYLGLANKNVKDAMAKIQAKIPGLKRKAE

[5] = target: T7, Synaptic vesicle membrane protein VAT-1 homolog (Homo sapiens, UniProt Q99536); experiment: as §1, with “VAT1” for “HMOX2”, “Cys” for “Cys282”; summary of the method: as §2
T7 sequence (Q99536 whole entry): T4 sequence (whole entry)

C=CC(=O)N1CCN(c2ncnc3c(F)c(-c4c(O)cccc4F)c(Cl)cc23)CC1
IC50 (Heme oxygenase 2): 7.64 µM | IC50 (Quinone oxidoreductase): 8.44 µM | IC50 (MIA PaCa-2): 0.12 µM | Ratio (Homo sapiens): 501 M⁻¹ s⁻¹ | Ratio [1]: -0.3 | Ratio [2]: -0.6 | IC50 (GTPase KRas): 1.59 µM | inhibition [3]: Dose-dependent effect | Ratio [4]: 0.15 | IC50 (NCI-H2030): 0.16 µM | IC50 (Reticulon-4): 14.6 µM | IC50 [5]: 4.54 µM

— ChEMBL document CHEMBL4715824, “Chemical Proteomic Characterization of a Covalent KRASG12C Inhibitor” (ACS Med Chem Lett, 2018)
